From ChEMBL document CHEMBL1955737, “Diarylpyrimidine-dihydrobenzyloxopyrimidine hybrids: new, wide-spectrum anti-HIV-1 agents active at (sub)-nanomolar level” (J Med Chem, 2011)

Tests used:
[1] = Ratio of TMC120 CC50 to compound CC50 for human MT4 cells; type: ADME, cell-based
[2] = test system: Human immunodeficiency virus type 1 reverse transcriptase (Human immunodeficiency virus 1), Q72547 [L100I]
[3] = test system: Human immunodeficiency virus 1; assay: Ratio of efavirenz EC50 to compound EC50 for wild type HIV 1 NL4-3 infected in human MT4 cells; type: functional
[4] = test system: Human immunodeficiency virus 1; assay: Ratio of ID50 for HIV 1 reverse transcriptase L100I mutant to ID50 for wild type HIV 1 NL4-3 reverse transcriptase
Method in brief: (§1)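 Recombinant HIV-1 RT (wild type or K103N, L100I, Y181I or Y188L), purified to >95%, at 2-4 nM. RNA-dependent DNA polymerase assay with 0.5 μg poly(rA)/oligo(dT) 10:1 (0.3 μM 3'-OH ends) and 10 μM [3H]dTTP in 8% final DMSO. Initial velocities were taken from aliquots sampled every 2 min. […] The ratio is mutant ID50 over wild-type ID50. Means of at least three experiments.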

[5] = test system: Human immunodeficiency virus 1; assay: Antiviral activity against wild type HIV 1 NL4-3 infected in human MT4 cells assessed as inhibition of virus-induced cytopathic effect after 5 days by MTT assay; type: functional, organism-based; conditions: Human immunodeficiency virus 1, NL4-3, MT4, 120 h
[6] = test system: Human immunodeficiency virus 1; assay: Ratio of ID50 for HIV 1 reverse transcriptase K103N mutant to ID50 for wild type HIV 1 NL4-3 reverse transcriptase; method in brief: as §1
[7] = test system: Human immunodeficiency virus 1; assay: Ratio of ID50 for HIV 1 reverse transcriptase Y188L mutant to ID50 for wild type HIV 1 NL4-3 reverse transcriptase; method in brief: as §1
[8] = test system: Human immunodeficiency virus 1; assay: Resistance ratio of EC50 for multidrug-resistant HIV 1 IRLL98 harboring reverse transcriptase K101Q/Y181C/G190a mutant to EC50 for wild type HIV 1 NL4-3 infected in human MT4 cells; type: functional
Method in brief: (§2)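 Fold change is the EC50 against the mutant strain (K103N, Y181C, Y188L or IRLL98) divided by the EC50 against wild-type NL4-3. Both EC50s come from MT-4 cells infected in the presence of a range of drug concentrations, with MTT viability read at day 5. Values are means of at least two experiments.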

[9] = test system: Human immunodeficiency virus type 1 reverse transcriptase (Human immunodeficiency virus 1), Q72547 [K103N]
[10] = test system: Human immunodeficiency virus 1; assay: Antiviral activity against HIV 1 harboring reverse transcriptase Y181C mutant infected in human MT4 cells assessed as inhibition of virus-induced cytopathic effect after 5 days by MTT assay; type: functional, organism-based; conditions: Human immunodeficiency virus 1, MT4, 120 h
Method in brief: (§3)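 MT-4 cells (NIH AIDS Reagent Program) infected with the mutant HIV-1 strain in the presence of a range of drug concentrations. Mutant strains were from the MRC Centralised Facility for AIDS Reagents; IRLL98 carries K101Q, Y181C and G190A. Viable cells were counted by MTT colorimetry at day 5 post-infection. […] Values are means of at least two experiments.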

[11] = test system: Human immunodeficiency virus type 1 reverse transcriptase (Human immunodeficiency virus 1), Q72547 [K103N]; assay: Ratio of MC1220 ID50 to compound ID50 for HIV 1 reverse transcriptase K103N mutant
[12] = test system: Human immunodeficiency virus 1; assay: Antiviral activity against HIV 1 harboring reverse transcriptase Y188L mutant infected in human MT4 cells assessed as inhibition of virus-induced cytopathic effect after 5 days by MTT assay; type: functional, organism-based; conditions: Human immunodeficiency virus 1, MT4, 120 h
[13] = test system: Human immunodeficiency virus 1; assay: Ratio of ID50 for HIV 1 reverse transcriptase Y181I mutant to ID50 for wild type HIV 1 NL4-3 reverse transcriptase; method in brief: as §1
[14] = test system: Human immunodeficiency virus 1; assay: Antiviral activity against multidrug-resistant HIV 1 IRLL98 harboring reverse transcriptase K101Q/Y181C/G190a mutant infected in human MT4 cells assessed as virus-induced cytopathic effect after 5 days by MTT assay; type: functional, organism-based; conditions: Human immunodeficiency virus 1, IRLL98, MT4, 120 h; method in brief: as §3
[15] = Cytotoxicity against human MT4 cells assessed as cell viability by MTT assay; type: cell-based
[16] = test system: MT4; assay: Ratio of MC1220 CC50 to compound CC50 for human MT4 cells; type: ADME, cell-based
[17] = test system: Human immunodeficiency virus type 1 reverse transcriptase (Human immunodeficiency virus 1), Q72547 [Y181I]
[18] = test system: Human immunodeficiency virus 1; assay: Antiviral activity against HIV 1 harboring reverse transcriptase K103N mutant infected in human MT4 cells assessed as inhibition of virus-induced cytopathic effect after 5 days by MTT assay; type: functional, organism-based; conditions: Human immunodeficiency virus 1, MT4, 120 h
[19] = biological target: Human immunodeficiency virus type 1 reverse transcriptase (Human immunodeficiency virus 1) (UniProt Q72547)
[20] = test system: Human immunodeficiency virus 1; assay: Resistance ratio of EC50 for HIV 1 harboring reverse transcriptase K103N mutant infected in human MT4 cells to EC50 for wild type HIV 1 NL4-3 infected in human MT4 cells; type: functional; method in brief: as §2
[21] = test system: Human immunodeficiency virus 1; assay: Resistance ratio of EC50 for HIV 1 harboring reverse transcriptase Y181C mutant infected in human MT4 cells to EC50 for wild type HIV 1 NL4-3 infected in human MT4 cells; type: functional; method in brief: as §2
[22] = test system: Human immunodeficiency virus 1; assay: Resistance ratio of EC50 for HIV 1 harboring reverse transcriptase Y188L mutant infected in human MT4 cells to EC50 for wild type HIV 1 NL4-3 infected in human MT4 cells; type: functional; method in brief: as §2
[23] = Selectivity index, ratio of CC50 for human MT4 cells to EC50 for HIV 1 NL4-3; type: toxicity, cell-based; conditions: read-out: Ratio CC50/EC50
Method in brief: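 CC50 from mock-infected MT-4 cells and EC50 against HIV-1 NL4-3 in infected MT-4 cells, both by day-5 MTT viability read-out; index computed as CC50/EC50(NL4-3); means of at least two experiments.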

In the case of `Cc1c(N)nc(Nc2ccc(C#N)cc2)nc1C(C)c1c(F)cccc1F` (stereo not drawn), the selectivity ratio [1] is reported as over 10, the ID50 [2] is reported as 282 nM and the “Ratio EC50” value [3] is reported as over 10. The Ratio [4] was 20, the EC50 [5] was 0.08 nM and the Ratio [6] was 1.6. The Ratio [7] was 10, the “Ratio EC50” value [8] was 10 and the ID50 [9] was 22 nM. The EC50 [10] was 39.9 nM, the Ratio [11] was 23 and the EC50 [12] was 27.4 nM. It also gave a Ratio [13] of 120, an EC50 [14] of 0.82 nM and a CC50 [15] of 40500 nM. The Ratio [16] was 2.5, the ID50 [17] was 1680 nM and the EC50 [18] was 34.7 nM. For the same compound, the ID50 [19] was 14 nM.

`Cc1c(Cl)nc(Nc2ccc(C#N)cc2)nc1C(C)c1c(F)cccc1F` (stereo not drawn) showed an ID50 [2] of 150 nM, a Ratio [4] of 17 and an EC50 [5] of 2.3 nM. The Ratio [6] was 8.1, the Ratio [7] was 2.6 and the “Ratio EC50” value [20] was 1. For the same compound, the “Ratio EC50” value [8] was 3, the “Ratio EC50” value [21] was 22 and the ID50 [9] was 71 nM. For the same compound, the EC50 [10] was 44 nM, the “Ratio EC50” value [22] was 30 and the EC50 [12] was 60 nM. For the same compound, the Ratio [13] was 386, the EC50 [14] was 7.8 nM and the CC50 [15] was over 13000 nM. It also gave an ID50 [17] of 3400 nM, a selectivity ratio [23] of over 5650 and an EC50 [18] of 2.3 nM. For the same compound, the ID50 [19] was 8.8 nM.

In the case of `N#Cc1ccc(Nc2nc(N)cc(Cc3c(F)cccc3F)n2)cc1`, the selectivity ratio [1] is reported as over 10, the ID50 [2] is reported as 1510 nM and the “Ratio EC50” value [3] is reported as over 10. For the same compound, the Ratio [4] was 137, the EC50 [5] was 0.3 nM and the Ratio [6] was 15. For the same compound, the Ratio [7] was 280, the “Ratio EC50” value [20] was 47 and the “Ratio EC50” value [21] was 238. For the same compound, the ID50 [9] was 169 nM, the EC50 [10] was 71.4 nM and the “Ratio EC50” value [22] was 361. It also gave an EC50 [12] of 108 nM, a Ratio [13] of 1570 and a CC50 [15] of 44600 nM. For the same compound, the Ratio [16] was 2.5, the ID50 [17] was 17300 nM and the selectivity ratio [23] was 149000. It also gave an EC50 [18] of 14.2 nM and an ID50 [19] of 11 nM.
